Data taken from ChEMBL document CHEMBL4422683, “Synthesis of 2-,4,-6-, and/or 7-substituted quinoline derivatives as human dihydroorotate dehydrogenase (hDHODH) inhibitors and anticancer agents: 3D QSAR-assisted design” (Bioorg Med Chem Lett, 2019).
pIC50: −log10 of the molar value.

Experiments:
[1] = biological target: Dihydroorotate dehydrogenase (quinone), mitochondrial (Homo sapiens, UniProt Q02127); assay: Inhibition of human recombinant N-terminal His-tagged DHODH (31 to 395 residues) expressed in Escherichia coli using DHO as substrate measured after 20 mins by DCPI dye-based assay
[2] = system: HT-29; assay: Antiproliferative activity against human HT-29 cells after 48 hrs by MTT assay; format: functional, cell-based; details: HT-29, 48 h
In short: (§1)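 MTT antiproliferative screen on human colorectal adenocarcinoma HT-29 and breast cancer MDA-MB-231 cells. Cell growth inhibition IC50 was read from the dose-response curve.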

[3] = system: MDA-MB-231; assay: Antiproliferative activity against human MDA-MB-231 cells after 48 hrs by MTT assay; format: functional, cell-based; details: MDA-MB-231, 48 h; in short: as §1

Dihydroorotate dehydrogenase (quinone), mitochondrial, sequence (Q02127 whole entry, the tested form may be a part): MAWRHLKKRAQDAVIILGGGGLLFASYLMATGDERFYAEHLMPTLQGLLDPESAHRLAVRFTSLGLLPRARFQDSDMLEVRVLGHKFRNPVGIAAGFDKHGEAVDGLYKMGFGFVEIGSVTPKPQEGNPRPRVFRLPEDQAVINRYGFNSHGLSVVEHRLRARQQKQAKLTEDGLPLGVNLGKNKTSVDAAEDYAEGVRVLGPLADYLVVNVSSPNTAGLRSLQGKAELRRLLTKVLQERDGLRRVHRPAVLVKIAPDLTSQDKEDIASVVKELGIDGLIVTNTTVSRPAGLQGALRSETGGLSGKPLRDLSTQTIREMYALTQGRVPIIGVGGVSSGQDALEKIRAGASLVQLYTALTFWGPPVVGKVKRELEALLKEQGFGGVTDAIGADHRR

Row | SMILES | pIC50 [1] | pIC50 [2] | pIC50 [3]
1 | O=C(OCc1ccccc1)c1cc(-c2ccc(Cl)cc2)nc2cc(Cl)c(Cl)cc12 | 5.13 | 4.31 | < 4.00
2 | COc1ccc(-c2cc(COCc3ccccc3)c3cc(C)ccc3n2)cc1 | – | < 4.00 | < 4.00
3 | COc1ccc(-c2cc(COCc3ccccc3)c3cc(Cl)c(Cl)cc3n2)cc1 | 4.81 | < 4.00 | < 4.00
4 | Cc1ccc2nc(-c3ccc(F)cc3)cc(C(=O)OCc3ccccc3)c2c1 | 5.81 | 4.82 | 4.88
5 | COc1ccc(-c2cc(C(=O)OCc3ccccc3)c3cc(C)ccc3n2)cc1 | 5.71 | 4.76 | 4.69
6 | Clc1ccc(-c2cc(COCc3ccccc3)c3cc(Cl)c(Cl)cc3n2)cc1 | 5.91 | 4.78 | < 4.00
7 | Cc1ccc2nc(-c3ccc(F)cc3)cc(COCc3ccccc3)c2c1 | 4.87 | < 4.00 | < 4.00
8 | Cc1ccc2nc(-c3ccc(Cl)cc3)cc(COCc3ccccc3)c2c1 | – | < 4.00 | < 4.00
9 | COc1ccc(-c2cc(C(=O)OCc3ccccc3)c3cc(Cl)c(Cl)cc3n2)cc1 | 5.48 | 4.37 | 4.41
10 | Cc1ccc2nc(-c3ccc(Cl)cc3)cc(C(=O)OCc3ccccc3)c2c1 | 5.13 | < 4.00 | < 4.00
11 | Cc1c(-c2ccc(-c3ccccc3F)cc2)nc2ccc(F)cc2c1C(=O)O [BREQUINAR SODIUM] | – | 4.85 | 4.90
12 | CC(=O)O[C@H]1C(=O)[C@@]2(C)[C@H]([C@H](OC(=O)c3ccccc3)[C@]3(O)C[C@H](OC(=O)[C@H](O)[C@@H](NC(=O)c4ccccc4)c4ccccc4)C(C)=C1C3(C)C)[C@]1(OC(C)=O)CO[C@@H]1C[C@@H]2O [PACLITAXEL] | – | 4.84 | 4.88
